Screening results as filed in PubChem BioAssay.
TbHK1 inh: Trypanosoma brucei hexokinase 1 inhibitors, primary screen, biochemical, G6PDH-coupled NADH absorbance, MLSCN library | inhibition, % at 10 µM | 0.11% of 220,000 active | recombinant TbHK1, G6PDH-coupled NADH A340;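 active means inhibition of 50% or more in the single-dose primary screen; inactive means inhibition below 50%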
HSP90 inh: HSP90 inhibitors, primary screen, cell lysate, luminescence; Heat shock protein HSP 90 (rabbit reticulocyte lysate; luciferase refolding); Rabbit reticulocyte lysate, luciferase refolding luminescence, 3 h; inhibition, % at 5.6 µM; 0.91% of 290,000 active; AID 1789, 2009;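 active means inhibition above the screen-wide mean plus 3 SD, computed separately per campaign, cut at about 16% in these data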;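 further: inhibitors lower the luminescence because luciferase stays unfolded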
Hsp70 activator: Hsp70 transcriptional activators, primary screen, cell-based, HeLa, Hsp70 promoter luciferase, luminescence, 10 µM. HeLa Hsp70 promoter luciferase reporter; scaled: vehicle 0, proteasome-inhibitor control 100%. activation, % at 10 µM. 0.04% of 200,000 active. AID 1203, 2008;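 active means activation above the mean across all tested compounds plus 3 SD, cutoff set per campaign, cut at about 5.5% in these data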
HSF1 activator: HSF-1 activators, primary screen, NIH3T3-HGL cells, MG132 stress, luminescence, single point | NIH3T3-HGL HSF-1 luciferase reporter, 8 h; 100% = twice DMSO control signal | 1.7% of 300,000 active | activation, % at 9 µM | AID 504408, 2011;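 active means mean replicate activation of at least 50% with a set share of replicates each reaching 50%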
HSF1 inhib: HSF1 inhibitors in luciferase reporter cells, primary screen, cell-based, NIH3T3, luminescence | NIH3T3-HGL HSE-luciferase, MG132-induced, luminescence 8 h; hits give low values | activity change, negative = inhibition, % at 7.5 µM (by protocol) | 0.77% of 300,000 active;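 active means more than half of replicate wells show activity change below -50%, luminescence cut by over half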;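 further: luciferase reports HSF-1 transcriptional activity via heat shock element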
HKDC1 inhibitor: HKDC1 hexokinase inhibitors, primary screen, biochemical, fluorescence, uHTS; inhibition, % at 20 µM; recombinant HKDC1, G6PDH/diaphorase resazurin coupled fluorescence; Q2TB90; 0.16% of 340,000 active;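 active means inhibition above about 35% when tested at 20 µM, limit read from the data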
Target sequence (Q2TB90 whole entry, looked up): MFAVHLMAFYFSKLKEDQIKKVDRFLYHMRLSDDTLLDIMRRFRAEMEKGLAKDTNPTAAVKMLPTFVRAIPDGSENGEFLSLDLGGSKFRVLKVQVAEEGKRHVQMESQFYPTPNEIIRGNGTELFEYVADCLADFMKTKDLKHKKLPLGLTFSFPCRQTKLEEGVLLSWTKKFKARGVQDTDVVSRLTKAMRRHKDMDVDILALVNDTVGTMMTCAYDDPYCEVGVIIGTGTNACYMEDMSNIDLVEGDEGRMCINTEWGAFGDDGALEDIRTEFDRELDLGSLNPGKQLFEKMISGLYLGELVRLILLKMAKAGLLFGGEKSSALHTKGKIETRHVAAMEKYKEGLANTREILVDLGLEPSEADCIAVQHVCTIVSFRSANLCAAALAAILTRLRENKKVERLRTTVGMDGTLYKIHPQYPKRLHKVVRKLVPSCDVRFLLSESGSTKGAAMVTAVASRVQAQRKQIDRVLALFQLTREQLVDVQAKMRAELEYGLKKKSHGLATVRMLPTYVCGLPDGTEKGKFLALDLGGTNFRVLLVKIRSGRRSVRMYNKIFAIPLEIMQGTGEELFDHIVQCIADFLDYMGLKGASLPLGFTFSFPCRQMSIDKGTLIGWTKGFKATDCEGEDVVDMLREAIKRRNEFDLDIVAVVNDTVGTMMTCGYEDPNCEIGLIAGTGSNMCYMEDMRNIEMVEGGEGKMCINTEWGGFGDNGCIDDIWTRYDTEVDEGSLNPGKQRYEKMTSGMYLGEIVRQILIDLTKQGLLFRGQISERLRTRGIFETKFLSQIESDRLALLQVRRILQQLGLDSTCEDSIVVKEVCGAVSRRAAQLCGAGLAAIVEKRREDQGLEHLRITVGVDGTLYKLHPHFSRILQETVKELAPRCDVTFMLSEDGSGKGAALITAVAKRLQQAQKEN
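test system = in-house recombinant HK5 (HKDC1) enzyme | amount = HKDC1 at 5 µg/mL | control set = DMSO-enzyme wells negative, buffer-substituted wells positive | compound = one dose of 20 µM, 1% DMSO | schedule = reaction time 90 min, room temperature, protected from light | technique = resorufin fluorescence at 613 nm | reagent = glucose with 1 mM ATP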
Hits are given with their value; n = inactive; u = inconclusive; x = no result given. An excerpt weighted towards active compounds, which were near 3.1% of everything screened.

SMILES	TbHK1 inh	HSP90 inh	Hsp70 activator	HSF1 activator	HSF1 inhib	HKDC1 inhibitor
CCC(=O)NC(=S)Nc1ccc(NC(=O)COc2ccc(Cl)cc2Cl)cc1	n	n	n	52.7	n	n
C=C(C)c1cccc(C(C)(C)NC(=O)NNC(=O)c2ccccc2O)c1	x	n	x	n	n	n
O=C(/C=C/c1ccccc1Cl)Nc1cccnc1	x	n	x	58	n	n
CC(=O)c1cccc(NC(=O)CN2C(=O)NC(C)(c3ccc4c(c3)OCCCO4)C2=O)c1 (centres undefined)	x	x	x	x	x	n
O=C(Cc1cccs1)N=Nc1c(O)[nH]c2ccc(Br)cc12	n	n	x	x	x	n
CCOc1ccc(NC(=S)N(CCc2ccncc2)C(C)C)cc1	n	n	n	n	-52.5	n
O=C(NC(CO)(CO)CO)c1coc(=O)c(Br)c1	n	n	n	65	n	n
Nc1nc(-c2ccco2)cs1	n	n	n	n	n	n
O=C(NCCc1cccs1)c1ccc(Cl)c(Cl)c1	n	n	n	n	n	n
CN1CCc2nc(SCc3ccc(Cl)cc3)c(C#N)c(-c3cccs3)c2C1	n	n	n	190	n	n
N#Cc1c(N)nc(SCc2ccncc2)c(C#N)c1-c1cccs1	n	n	n	n	-68	n
COc1cc(Cl)ccc1OCc1cc(C(=O)NC(C)Cc2cnccn2)no1 (centres undefined)	x	n	x	59	n	n
COc1ccc(CNC(=O)COC(=O)c2ccc(F)c(S(=O)(=O)N3CCOCC3)c2)cc1	x	x	x	n	n	n
CN1CCN(C(=O)c2cc(Cl)ccc2NC(=O)c2ccc(Cl)cc2Cl)CC1	x	n	x	n	n	n
CN(C)c1cccc(C(=O)OCCNC(=O)c2cccc(S(=O)(=O)N3CCOCC3)c2)c1	n	n	x	58.8	n	n
CCOC(=O)Nc1ccc2c(c1)N(C(=O)CCN1CCOCC1)c1ccccc1S2=O (centres undefined)	n	n	n	80	n	n
C=CCn1c(COc2ccccc2)nnc1SCC(=O)Nc1ccc2c(c1)OCCO2	n	n	n	n	n	n
Clc1cccc(/C=N\Nc2nccs2)c1	n	n	n	143	n	n
CCCCN1C(=O)N(c2ccccc2Cl)C(C)(O)CC1(C)C (centres undefined)	x	n	x	n	n	n
COc1cc(C2c3cc4c(cc3OC(C)(N3CCCC3)C2C)OCO4)cc(OC)c1OC (centres undefined)	x	x	x	x	x	n
CCN(CC)c1ccc(-c2sc(Nc3ccccc3)n[n+]2-c2ccc(F)cc2)cc1	x	n	x	n	n	n
CN(C)CC1CCC/C(=C\c2ccc(OC(=O)/C=C/c3ccccc3)cc2)C1=O (centres undefined)	x	x	x	x	x	n
Cc1cccc(N(CC(=O)N/N=C/c2ccc(C(=O)O)cc2)S(=O)(=O)c2ccccc2)c1C	x	x	x	n	n	n
COC(=O)c1ccc(CSc2ncnc3c2oc2ccccc23)o1	n	n	n	113	n	n
O=C(CCc1nc2ccccc2c(=O)[nH]1)NCc1ccco1	n	n	n	n	-65.1	n
SMILES	TbHK1 inh	HSP90 inh	Hsp70 activator	HSF1 activator	HSF1 inhib	HKDC1 inhibitor
Nc1ccccc1Nc1ccc([N+](=O)[O-])cc1[N+](=O)[O-]	n	n	n	60	n	n
Cc1ccc(C(C(=O)NC(C)(C)C)N(Cc2cccs2)C(=O)c2ccc3c(c2)OCCO3)cc1 (centres undefined)	n	n	n	n	n	n
COC(=O)c1ccc(OC(=O)C2CSC3(C)CCC(=O)N23)cc1 (centres undefined)	x	x	x	n	n	n
Cc1ccc(SCc2cn3cc(Cl)ccc3n2)cc1	n	n	x	54	n	n
CCOC(=O)C1=NN(C(=O)COc2ccccc2)C(O)(c2ccc(Cl)cc2)C1 (centres undefined)	n	n	n	122	n	n
O=c1[nH]n2c(=O)c3c([nH]c2c1N=Nc1cccc(Cl)c1)CCC3	n	n	n	n	n	n
Cc1cccc(C(=O)C2CCN(S(=O)(=O)c3cccc(C(=O)O)c3)CC2)c1	x	n	x	n	n	n
COc1ccc(N=Cc2sc3ccccc3c2Cl)cc1	n	n	n	n	u	n
OCC1OC(n2cnc3c(SCc4ccccc4)nc(F)nc32)C(O)C1O (centres undefined)	x	x	x	x	x	n
CC(C)(C)c1nc(N2CCN(C(=O)c3ccco3)CC2)c2nnn(Cc3ccccc3)c2n1	n	n	n	n	-70	n
Cc1ccc(-n2nc3c(=O)n(CCCC(=O)N4CCC(C(N)=O)CC4)nc(C)c3c2C)cc1	x	n	x	n	-52	n
Cc1cc(C)n(-c2nc3ccccc3nc2N2CCN(C(=O)c3ccccc3)CC2)n1	n	n	n	52	n	n
CN1CCN(S(=O)(=O)c2cccc(C(=O)NCCC3=CCCCC3)c2)CC1	x	x	x	n	-75.7	n
Cc1ccc(C)c(Nc2nc(-c3ccncc3)nc3ccccc23)c1	x	n	x	n	n	n
COc1cc(OC)cc(-c2cc3nc(C)c(CCC(=O)NCc4ccccc4)c(C)n3n2)c1	n	n	x	n	-57	n
Cc1ccc(NC(=O)Cn2c([N+](=O)[O-])cnc2C)cc1Cl	x	n	x	n	n	n
CC1=C(C(=O)Nc2ccccn2)C(c2ccc(Cl)cc2)NC(=S)N1 (centres undefined)	n	n	n	64	n	n
Cc1nc2c(=O)n(C)c(=O)n(C)c2nc1Cl	n	n	n	284	n	n
O=C(CCNS(=O)(=O)c1ccc(Cl)cc1)NCc1cccs1	n	n	n	n	n	n
Cc1ccc(O)c(NC(=O)Cc2ccc3ccccc3c2)c1	x	n	x	161	n	n
CCOC(=O)c1c(C)nc2c(C)cccn12	n	n	n	n	-89.2	n
Cn1c(Cl)c(C(=O)Nc2ccccc2)c2ccccc21	n	n	n	x	x	n
CC(O)c1nc2ccccc2n1Cc1nnc(-c2ccc(Cl)cc2)o1 (centres undefined)	n	n	n	n	-56	n
CCC(=O)N1c2ccccc2NC2=C(C(=O)CC(C)(C)C2)C1c1ccc(O)c(OC)c1 (centres undefined)	x	n	x	n	n	n
CN(c1ccccc1)c1ccc(/C=C/[N+](=O)[O-])cc1	n	n	n	198	n	n
SMILES	TbHK1 inh	HSP90 inh	Hsp70 activator	HSF1 activator	HSF1 inhib	HKDC1 inhibitor
Cc1nc(N2CCN(C(=O)c3ccco3)CC2)[nH]c(=O)c1C	x	n	x	n	n	n
CC1=NN(C(=O)c2ccccc2)C(O)(c2ccc(Br)cc2)C1 (centres undefined)	n	n	x	83	n	n
Cc1ccc(-c2csc(NC(=O)c3ccc([N+](=O)[O-])o3)n2)cc1	x	n	x	64.8	n	n
CCOc1ccc(C(=O)OCC(=O)N2CCCC2)cc1OCC	x	n	x	n	n	n
C[C@@H]1CN([C@@H](C)CO)C(=O)c2cc(NS(C)(=O)=O)ccc2O[C@@H]1CN(C)S(=O)(=O)c1ccccc1	x	x	x	x	x	n
Cc1ccc(/C=C2\SC(=S)N(CCCC(=O)NNC(=O)c3ccccc3O)C2=O)cc1	n	n	x	n	-51.5	n
Cc1ccc(SCc2cn3c(C)csc3n2)cc1	n	n	n	91	n	n
